This note sets out measurements from ChEMBL document CHEMBL4041482, “Synthesis, evaluation, and CoMFA study of fluoroquinophenoxazine derivatives as bacterial topoisomerase IA inhibitors” (Eur J Med Chem, 2017).

The test system of one data set is Bacillus spizizenii. As to the kind of experiment: Antibacterial activity against Bacillus subtilis ATCC 6633 by microdilution method. It counts as functional. In short, it runs like this: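 Broth microdilution per standard protocol in cation-adjusted Mueller-Hinton broth; MIC taken as lowest inhibiting concentration.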
A short description of data set [1]: Selectivity index, ratio of IC50 for African green monkey Vero cells to MIC for Mycobacterium tuberculosis H37Rv. It counts as toxicity. In short, it runs like this:
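SI computed as cytotoxic IC50 against Vero cells divided by MIC against M. tuberculosis; Mtb MIC from modified microplate Alamar blue assay.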

The test system of data set [2] is Escherichia coli. The data set can be described thus: Antibacterial activity against Escherichia coli K12 MG1655 by microdilution method. The format is functional. The following applies: K-12 substr. MG1655. In short, it runs like this: (§1)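 MICs determined by standard broth microdilution in cation-adjusted Mueller-Hinton Broth; E. coli BAS3023 carries an imp mutation conferring membrane permeability to small molecules, MG1655 K12 is wild type.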
In general terms: In broth dilution the organism is exposed to a series of concentrations in liquid medium.

In a further data set the test system is Vero. The data set can be described thus: Cytotoxicity against African green monkey Vero cells assessed as reduction in cell viability after 72 hrs by MTS assay. It counts as cell-based. The following applies: Chlorocebus sabaeus. For orientation: Tetrazolium dyes change colour on reduction, which living cells bring about.
Data set [3] deals with Escherichia coli. The data set can be described thus: Antibacterial activity against Escherichia coli BAS3023 harboring imp mutant by microdilution method. The format is functional. In short, it runs like this: as §1
Data set [4] relates to Mycobacterium tuberculosis. The data set can be described thus: Antimycobacterial activity against Mycobacterium tuberculosis H37Rv after 7 days by microplate alamar blue assay. It counts as functional. Conditions: 168 h.
Data set [5] is described as follows: Inhibition of recombinant Escherichia coli topoisomerase 1a expressed in Escherichia coli assessed as reduction in enzyme-mediated relaxation of supercoiled pBAD/Thio DNA preincubated with enzyme followed by substrate addition measured after 30 mins by ethidium bromide staining based agarose gel electrophoresis method.

As usually defined, the MIC is the least concentration at which growth counts as inhibited. As a reminder, the IC50 is the concentration that gives 50% inhibition. A word on the pIC50: it is the negative decadic logarithm of the IC50, by convention in mol/L.

Structures are written as SMILES. Converted amounts (≈) assume the structure as drawn. Some results are limits rather than exact numbers.

On to `Nc1ccc2c(c1)Oc1c(NC34CC5CC(CC(C5)C3)C4)c(F)cc3c(=O)c(C(=O)O)cn-2c13`, for which the MIC against Bacillus spizizenii was 12.5 µM (≈ 5.77 µg/mL); with Escherichia coli [2] it was > 200 µM; against Escherichia coli [3] it was 3.12 µM (≈ 1.44 µg/mL); in data set [4], 38.4 µM (≈ 17.7 µg/mL). In addition, in data set [1], the “Selectivity Index” value is given as 0.8. The IC50 is 30.7 µM in the data set with Vero and 3.9 to 7.8 µM in data set [5]. Also, the pIC50 in data set [5] is recorded as 5.23.
